Measured values published in ChEMBL document CHEMBL1131196, “Design and synthesis of hydrazinopeptides and their evaluation as human leukocyte elastase inhibitors” (J Med Chem, 1998).
Numbered stars: 1 amine (or outer) side, 2 acyl side, 3 side chain; on linkers, the order of the positions; unused ones are H or OH. Square brackets hold non-standard residues; d marks the D form. Peptide text beside a SMILES is read from it. * marks the point of attachment. X1 = O=C([C@H]1CCCN1N[*:1])[*:2]; Cbz = O=C(OCc1ccccc1)*; NHiPr = CC(C)N*

T1: Neutrophil elastase (Homo sapiens, UniProt P08246)
T1 sequence (P08246 whole entry): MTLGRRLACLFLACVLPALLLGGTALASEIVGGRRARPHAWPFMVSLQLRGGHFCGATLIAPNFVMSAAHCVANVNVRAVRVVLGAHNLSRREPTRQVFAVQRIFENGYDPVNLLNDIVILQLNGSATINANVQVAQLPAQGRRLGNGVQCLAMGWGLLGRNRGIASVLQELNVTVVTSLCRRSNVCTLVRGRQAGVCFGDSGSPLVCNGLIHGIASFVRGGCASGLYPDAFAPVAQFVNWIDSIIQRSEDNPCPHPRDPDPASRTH

T2: Neutrophil elastase (Homo sapiens) (UniProt P08246)
T2 sequence (whole entry): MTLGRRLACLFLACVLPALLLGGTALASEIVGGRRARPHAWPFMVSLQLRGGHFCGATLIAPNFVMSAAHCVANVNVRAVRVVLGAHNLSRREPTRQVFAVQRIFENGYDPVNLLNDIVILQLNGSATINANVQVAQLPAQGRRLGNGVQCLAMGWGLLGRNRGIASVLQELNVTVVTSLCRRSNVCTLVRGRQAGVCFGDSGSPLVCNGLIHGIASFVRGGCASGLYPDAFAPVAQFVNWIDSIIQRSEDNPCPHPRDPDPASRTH


Assays:
[1] = biological target: Pancreatic elastase (Sus scrofa, UniProt P08419+P00772); experiment: Inhibition constant of compound measured toward porcine Pancreatic elastase at pH 8 and 25 degree C.; type: protein assay
How it was run: (§1)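 Chromogenic p-nitroanilide substrates, with MeO-Suc-Ala-Ala-Pro-Val-pNA for HLE. Enzymes were HLE 20 nM or PPE 22 nM, with inhibitors at 25–300 µM. Assays ran in 0.05 M Hepes pH 8.0 with 10% v/v DMSO at 25 °C, monitoring p-nitroaniline release continuously at 405 nm. Initial rates were fit to competitive inhibition. Ki came from a linear plot of Km(app)/Vm vs [I]; reversibility was checked by buffer exchange.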

[2] = biological target: T1, Neutrophil elastase; experiment: Inhibition constant of compound measured toward human leukocyte elastase (HLE) at pH 8 and 25 degree C.; how it was run: as §1
[3] = biological target: T2, Neutrophil elastase (Homo sapiens); experiment: (§2) Kinetic parameter was calculated by Michaelis equation catalyzed by Leukocyte elastase at 25 degree C and pH 8.
How it was run: (§3)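 HLE at 200 nM, in 0.05 M Hepes pH 8.0 with 10% v/v DMSO and no NaCl, at 25 °C. Hydrolysis was read either by absorbance at 250 nm (substrate 5–50 µM) or by C8 reverse-phase HPLC (substrate 5–20 µM). For HPLC, products at 2–5 min were quantified against a Z-Ala-Ala-Pro-Val calibration. kcat and Km came from least-squares Michaelis fits. For HPLC, kcat/Km came from the linearized rate below Km.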

[4] = The catalytic efficiency is the ratio of kcat to that of Km.; how it was run: as §3
[5] = substrate: CC(C)NC(=O)[C@H](C)NC(=O)[C@H](C)NNC(=O)[C@@H](NC(=O)[C@H]1CCCN1C(=O)[C@H](C)NC(=O)[C@H](C)NC(=O)OCc1ccccc1)C(C)C; experiment: as §2; how it was run: as §3
[6] = substrate: CC(C)NC(=O)[C@H](C)NC(=O)[C@H](C)NC(=O)[C@@H](NC(=O)[C@H]1CCCN1C(=O)[C@H](C)NC(=O)[C@H](C)NC(=O)OCc1ccccc1)C(C)C; experiment: as §2; how it was run: as §3

Row | Ki [1] | Ki [2] | k cat [3] | k cat/Km [4] | Molecule | also measured
1 | 397 µM | 595 µM | – | – | CC(C)NC(=O)[C@H](C)NC(=O)[C@H](C)NC(=O)[C@@H](NNC(=O)[C@H]1CCCN1C(=O)[C@H](C)NC(=O)[C@H](C)NC(=O)OCc1ccccc1)C(C)C | –
2 | 146 µM | 65 µM | – | – | CC(C)NC(=O)[C@H](C)NC(=O)[C@H](C)NC(=O)[C@@H](NC(=O)[C@H]1CCCN1NC(=O)[C@H](C)NC(=O)[C@H](C)NC(=O)OCc1ccccc1)C(C)C (Cbz-AA[X1]VAA-NHiPr) | –
3 | – | – | 0.88 s⁻¹ | 6780 M⁻¹ s⁻¹ | CC(C)NC(=O)[C@H](C)NC(=O)[C@H](C)NC(=O)[C@@H](NC(=O)[C@H]1CCCN1C(=O)[C@H](C)NC(=O)[C@H](C)NC(=O)OCc1ccccc1)C(C)C | –
4 | – | – | 2.24 s⁻¹ | 3150 M⁻¹ s⁻¹ | CC(C)NC(=O)[C@H](C)NC(=O)[C@H](C)NNC(=O)[C@@H](NC(=O)[C@H]1CCCN1C(=O)[C@H](C)NC(=O)[C@H](C)NC(=O)OCc1ccccc1)C(C)C | –
5 | – | – | – | – | Neutrophil elastase (Homo sapiens), P08246 (protein) MTLGRRLACLFLACVLPALLLGGTALASEIVGGRRARPHAWPFMVSLQLRGGHFCGATLIAPNFVMSAAHCVANVNVRAVRVVLGAHNLSRREPTRQVFAVQRIFENGYDPVNLLNDIVILQLNGSATINANVQVAQLPAQGRRLGNGVQCLAMGWGLLGRNRGIASVLQELNVTVVTSLCRRSNVCTLVRGRQAGVCFGDSGSPLVCNGLIHGIASFVRGGCASGLYPDAFAPVAQFVNWIDSIIQRSEDNPCPHPRDPDPASRTH | Km [5]: 712 µM; Km [6]: 131 µM
